H69AR inhibit: growth inhibitors of human H69AR lung tumor cells. viability, % at 10 µM. AID 598. H69AR lung tumor viability, ATP luminescence, 72 h; stronger effect = lower value. 85,000 tested, 6% active;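 active means viability at or below 40%; inactive means viability above 40%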;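 further: multidrug resistant small cell line overexpressing MRP-1 efflux transporter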
HCT116 bCat-KO: beta-catenin-lacking colon tumor cell growth suppression | HCT116 beta-catenin knockout viability, CellTiter-Glo, 60 h; stronger effect = lower value | viability, % at 10 µM | 140,000 tested, 1.5% active;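 active means viability at or under a set limit, the compound median less 4 SD, cut at about 6% in these data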
Lung fibro prol: blocks proliferation of human lung fibroblasts | LL 47 human lung fibroblast viability, ATP luminescence; stronger effect = lower value | viability, % at 10 µM | 85,000 tested, 1.1% active;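 active means viability at or below 50% in the single dose screen; inactive means viability above 50%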;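 further: compound exposure lasted 72 h before the ATP readout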
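Assay system: human lung fibroblast line LL 47, low passage. Input: 1,150 fibroblasts seeded per well. Times: overnight cell rest, 72 h compound treatment at 37 °C. Evaluation: % viability of median cell-only signal. Technique: luminescent ATP detection, CellTiter-Glo. Control set: cell-only wells, no compound.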
HUVEC inhibit: inhibitors of human endothelial cell proliferation; viability, % at 10 µM (by protocol); 86,000 tested, 1.1% active; HUVEC proliferation, CellTiter-Glo luminescence, 72 h; stronger effect = lower value;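 active means viability at or below 30%; inactive means viability above 30%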
HCT116 PTEN-null: suppresses growth of cells with PTEN deletion. HCT116 PTEN-null viability, CellTiter-Glo, 60 h; stronger effect = lower value. viability, % at 10 µM. 140,000 tested, 1.2% active;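 active means viability at or below a set limit, 4 SD under the median of all tested compounds, cut at about 3.7% in these data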;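 further: PTEN knockout HCT116 line with beta catenin targeted HCT116 as companion control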
Of the large screens only hits and unclear results are named; the others gave an inactive call. The entries come from a sample that favours hits as a whole.

COc1ccc(NC(=O)c2cc(-c3cc(C)cc(C)c3O)n[nH]2)cc1Cl	H69AR inhibit 21
COc1ccccc1OCC(=O)NC1CCCCCC1	none
CCOC(=O)C1CCN(CC(=O)Nc2cc(C)nn2-c2nc3ccccc3s2)CC1	H69AR inhibit 28
COc1ccc(C2c3ccc4ccccc4c3Oc3ncn4nc(Cc5ccccc5)nc4c32)cc1OC (configuration not stated)	none (no result: H69AR inhibit, Lung fibro prol, HUVEC inhibit)
O=C(O)c1ccc(Cl)c(S(=O)(=O)NCc2ccco2)c1	none
O=C(/C=C/c1cccc([N+](=O)[O-])c1)NCCSCc1cccc(Cl)c1	none (no result: H69AR inhibit, Lung fibro prol, HUVEC inhibit)
Cc1ccc(C(=O)Oc2oc(-c3ccco3)nc2C=Nc2ccccc2)cc1	H69AR inhibit 38.6
COC(=O)c1nc(NC(C)=O)n[nH]1	none
OCCN1CCN(C(c2cccs2)c2ccc3cccnc3c2O)CC1 (configuration not stated)	none
CCOc1cc(/C=N\NC(=O)Cn2nc([N+](=O)[O-])cc2C)ccc1OCc1cccc2ccccc12	H69AR inhibit 16
CCC1CSC(Nc2ccc(C(=O)/C=C/c3ccc(Br)cc3)cc2)=N1 (configuration not stated)	HCT116 bCat-KO 5.4, HCT116 PTEN-null 2.8 (no result: H69AR inhibit, Lung fibro prol, HUVEC inhibit)
CC1(c2ccccc2)NC(=O)N(Cc2ccc([N+](=O)[O-])cc2)C1=O (configuration not stated)	none (no result: H69AR inhibit, Lung fibro prol, HUVEC inhibit)
COc1ccc(C2c3c(ncn(CCN4CCOCC4)c3=N)Oc3ccc4ccccc4c32)cc1OC (configuration not stated)	H69AR inhibit 1.9
Cc1ccccc1-c1nnc(-c2ccccc2)o1	none
OCCCNc1nc(-c2ccc(Cl)cc2)nnc1-c1ccccc1	none (no result: H69AR inhibit, Lung fibro prol, HUVEC inhibit)
O=c1cc(CO)oc(C(Nc2ccccn2)c2ccc(C(F)(F)F)cc2)c1O (configuration not stated)	H69AR inhibit 19.2
CCCCNc1ncnc2c1cnn2-c1ccccc1	H69AR inhibit 13.0
CC(=O)CSc1nnc(-c2ccc(S(=O)(=O)N3CCC(C)CC3)cc2)o1	none (no result: HCT116 bCat-KO, HCT116 PTEN-null)
CCOC(=O)c1ccc(NC(=S)Nc2ccccn2)cc1	none (no result: H69AR inhibit, Lung fibro prol, HUVEC inhibit)
Cc1ccc2cc(C#N)c(NCc3ccco3)nc2c1	none
CCCCCSc1nc(N2CCOCC2)c2c(c1C#N)CC(C)(C)OC2	H69AR inhibit 33
COC(=O)c1nc(NC2=NCCCCC2)n[nH]1	H69AR inhibit 39.2 (no result: Lung fibro prol)
COc1ccc(S(=O)(=O)N2CCCN(CC(=O)Nc3ccc4c(c3)OCO4)CC2)cc1	none
Cc1ccc2c(c1)c1c3n2CCN(C(=O)C2CC2)C3CCC1 (configuration not stated)	none
CCCN(CC1CC1)C(=S)Nc1ccc(Oc2ccccc2)cc1	none (no result: H69AR inhibit, Lung fibro prol, HUVEC inhibit)
Cc1cccc(/C=N/NC(=O)C2CCCNC2=O)c1 (configuration not stated)	none (no result: H69AR inhibit, Lung fibro prol, HUVEC inhibit)
Cc1ccc(C)c(OCC(O)CN2CCC(CN3C(=O)c4cccc5cccc(c45)C3=O)CC2)c1 (configuration not stated)	HCT116 bCat-KO 1.2, HCT116 PTEN-null 1.2 (no result: H69AR inhibit, Lung fibro prol, HUVEC inhibit)
CCN1CCN(c2ccc(NC(=O)c3ccc4c(c3)[nH]c(=O)n4Cc3ccc(F)cc3)cc2)CC1	HCT116 bCat-KO 3.4, HCT116 PTEN-null 1.8 (no result: H69AR inhibit, Lung fibro prol, HUVEC inhibit)
Cc1cccc(-c2nnc3n2N=C(c2ccc(Br)cc2)CS3)c1	none (no result: HCT116 bCat-KO, HCT116 PTEN-null)
CC1(C)Cc2c(C#N)c(N3CCN(C(=O)c4ccccc4)CC3)nc(Cc3ccccc3)c2CO1	H69AR inhibit 29
CC(=O)Nc1cccc(C(=O)/C=C/c2ccc(C)cc2)c1	HCT116 bCat-KO 2.7, HCT116 PTEN-null 1.9 (no result: H69AR inhibit, Lung fibro prol, HUVEC inhibit)
COc1c(F)c(F)c(C(=O)Nc2ccc(N3CCN(Cc4ccccc4)CC3)cc2)c(F)c1F	HUVEC inhibit 22
COc1ccc(-n2c(C)cc(-c3csc(NC(=O)c4ccc(S(=O)(=O)N(C)C)cc4)n3)c2C)cc1	none (no result: H69AR inhibit, Lung fibro prol, HUVEC inhibit)
COc1ccc(C2c3ccc4ccccc4c3Oc3ncn(Cc4ccco4)c(=N)c32)cc1OC (configuration not stated)	HCT116 bCat-KO 1.7, HCT116 PTEN-null 0.9 (no result: H69AR inhibit, Lung fibro prol, HUVEC inhibit)
Cc1ccc2nc(SCC(=O)Nc3ccccc3N3CCOCC3)c(C#N)cc2c1	H69AR inhibit 24
Cc1ccccc1CS(=O)(=O)c1snnc1C	none (no result: H69AR inhibit, Lung fibro prol, HUVEC inhibit)
O=C(Oc1ccccc1-c1nnco1)c1ccc(Cl)cc1	Lung fibro prol 34
COC(=O)c1cc(OC)c(OC)cc1NC(=O)c1c(C)noc1C	none (no result: HCT116 bCat-KO, HCT116 PTEN-null)
